Results reported in ChEMBL document CHEMBL4251600, “Bioactive products from singlet oxygen photooxygenation of cannabinoids” (Eur J Med Chem, 2018).
≈ marks a conversion by molar mass, not a printed value. Calls of active or inactive are those of the source. The rule behind the calls is not given here.

Legend:
Cannabinoid receptor 2 [1] = target: T1, Cannabinoid receptor 2 (Homo sapiens, UniProt P34972); experiment: Displacement of [3H]CP-55,940 from recombinant human full length CB2 receptor expressed in HEK293 cell membranes after 90 mins by topcount method
T1 sequence (P34972 whole entry): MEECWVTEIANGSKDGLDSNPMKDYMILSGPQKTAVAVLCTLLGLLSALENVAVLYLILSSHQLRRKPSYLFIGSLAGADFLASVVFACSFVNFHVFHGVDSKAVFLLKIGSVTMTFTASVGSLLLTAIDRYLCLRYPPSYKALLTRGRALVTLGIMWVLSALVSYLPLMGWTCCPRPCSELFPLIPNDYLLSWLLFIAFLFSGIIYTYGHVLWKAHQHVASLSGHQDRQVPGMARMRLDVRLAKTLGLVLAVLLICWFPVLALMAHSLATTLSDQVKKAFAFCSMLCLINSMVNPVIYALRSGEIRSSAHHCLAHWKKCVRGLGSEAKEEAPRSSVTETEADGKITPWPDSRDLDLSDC

Cannabinoid receptor 1 [2] = target: T2, Cannabinoid receptor 1 (Homo sapiens, UniProt P21554); experiment: Displacement of [3H]CP-55,940 from recombinant human full length CB1 receptor expressed in HEK293 cell membranes after 90 mins by topcount method
T2 sequence (P21554 whole entry): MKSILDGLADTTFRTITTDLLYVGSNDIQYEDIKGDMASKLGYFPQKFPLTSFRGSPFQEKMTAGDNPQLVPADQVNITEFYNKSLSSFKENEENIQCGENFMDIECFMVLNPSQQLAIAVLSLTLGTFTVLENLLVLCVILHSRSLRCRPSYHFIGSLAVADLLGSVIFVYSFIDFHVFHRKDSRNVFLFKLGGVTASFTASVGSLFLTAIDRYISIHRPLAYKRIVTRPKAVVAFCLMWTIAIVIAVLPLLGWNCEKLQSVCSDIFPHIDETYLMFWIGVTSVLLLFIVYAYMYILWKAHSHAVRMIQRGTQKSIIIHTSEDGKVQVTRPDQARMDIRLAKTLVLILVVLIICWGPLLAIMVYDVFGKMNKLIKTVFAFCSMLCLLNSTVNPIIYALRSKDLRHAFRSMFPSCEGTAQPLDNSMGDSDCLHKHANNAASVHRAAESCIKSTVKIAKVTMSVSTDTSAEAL

Plasmodium falciparum [3] = experiment: Antiplasmodial activity against chloroquine-sensitive Plasmodium falciparum D6 infected in red blood cells incubated for 72 hrs by parasite LDH release based colorimetric assay; assay type: functional, organism-based; conditions: D6, 72 h
Plasmodium falciparum [4] = experiment: Antiplasmodial activity against chloroquine-resistant Plasmodium falciparum W2 infected in red blood cells incubated for 72 hrs by parasite LDH release based colorimetric assay; assay type: functional, organism-based; conditions: W2, 72 h
Leishmania donovani = experiment: Antileishmanial activity against Leishmania donovani promastigotes incubated for 48 hrs by alamar blue assay; assay type: functional, organism-based; conditions: Leishmania donovani, 48 h; for IC50: read-out: IC50; for IC90: read-out: IC90
Pichia kudriavzevii = experiment: Antifungal activity against Candida krusei by modified CLSI based method; assay type: functional, organism-based
Staphylococcus aureus [5] = experiment: Antimicrobial activity against methicillin-resistant Staphylococcus aureus by modified CLSI based method; assay type: functional, organism-based
Cryptococcus neoformans = experiment: Antifungal activity against Cryptococcus neoformans by alamar blue assay; assay type: functional, organism-based; conditions: Cryptococcus neoformans; for IC50: read-out: IC50; for MIC: read-out: MIC
Nakaseomyces glabratus = experiment: Antifungal activity against Candida glabrata by modified CLSI based method; assay type: functional, organism-based
Staphylococcus aureus [6] = experiment: Antimicrobial activity against Staphylococcus aureus by modified CLSI based method; assay type: functional, organism-based; conditions: for IC50: read-out: IC50
LLC-PK1 = experiment: Cytotoxicity against pig LLC-PK1 cells assessed as cell growth inhibition incubated for 48 hrs by neutral red dye based assay; set-up: species or system Sus scrofa; conditions: Sus scrofa, LLC-PK1, 48 h; read-out: IC50
SK-OV-3 = experiment: Anticancer activity against human SKOV3 cells assessed as cell growth inhibition up to 10 ug/ml incubated for 48 hrs by neutral red dye based assay; assay type: functional
KB = experiment: Anticancer activity against human KB cells assessed as cell growth inhibition up to 10 ug/ml incubated for 48 hrs by neutral red dye based assay; assay type: functional
BT-549 = experiment: Anticancer activity against human BT549 cells assessed as cell growth inhibition incubated for 48 hrs by neutral red dye based assay; assay type: functional; conditions: BT-549, 48 h
SK-MEL = experiment: Anticancer activity against human SK-MEL cells assessed as cell growth inhibition incubated for 48 hrs by neutral red dye based assay; assay type: functional
Cannabinoid receptor 1 [7] = target: T2, Cannabinoid receptor 1; experiment: Agonist activity at recombinant human full length CB1 receptor expressed in HEK293 cell membranes after 2 hrs by [35S]GTP-gammaS binding assay; assay type: functional
Outline: (§1)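 Membranes (20 µg/well) from HEK293 cells stably transfected with human CB1 or CB2 cDNA were incubated with test compound and 0.5 nM [35S]-GTP-γS. Buffer: 50 mM Tris-HCl, 0.2 mM EGTA, 9 mM MgCl2, 150 mM NaCl, 50 µM GDP, 1.4 mg/ml BSA. Incubation ran 2 h at 30°C and was stopped by vacuum filtration through GF/B filters with cold Tris-HCl. Nonspecific binding was taken with 40 µM GTP-γS.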

Cannabinoid receptor 2 [8] = target: T1, Cannabinoid receptor 2; experiment: Agonist activity at recombinant human full length CB2 receptor expressed in HEK293 cell membranes after 2 hrs by [35S]GTP-gammaS binding assay; assay type: functional; outline: as §1
[9] = Staphylococcus aureus, read-out: IC50
[10] = Staphylococcus aureus, read-out: MIC

CCCCCc1cc2c(c(OS(=O)(=O)c3ccc(C)cc3)c1)[C@@H]1[C@H](O)C(C)=CC[C@H]1C(C)(C)O2
IC50 (Cannabinoid receptor 2 [1]): 1110 nM | Ki (Cannabinoid receptor 2 [1]): 552 nM | IC50 (Cannabinoid receptor 1 [2]): 1280 nM | Ki (Cannabinoid receptor 1 [2]): 642 nM

CCCCCc1cc2c(c(OS(=O)(=O)c3ccc(C)cc3)c1)[C@H]1[C@@H](CC=C(C)[C@@H]1OO)C(C)(C)O2
IC50 (Cannabinoid receptor 2 [1]): 851 nM | Ki (Cannabinoid receptor 2 [1]): 426 nM | IC50 (Cannabinoid receptor 1 [2]): 1020 nM | Ki (Cannabinoid receptor 1 [2]): 512 nM

CCCCCc1cc2c(c(OS(=O)(=O)c3ccc(C)cc3)c1)C1=C(CC[C@](C)(O)[C@H]1OCC)C(C)(C)O2
IC50 (Plasmodium falciparum [3]): 2.2 µg/mL (≈ 4.16 µM) | IC50 (Plasmodium falciparum [4]): 1.8 µg/mL (≈ 3.4 µM) | IC50 (Leishmania donovani): 4.5 µg/mL (≈ 8.51 µM) | IC90 (Leishmania donovani): 22 µg/mL (≈ 41.6 µM)

CCCCCC1=CC(=O)C2=C(OC(C)(C)[C@@H]3C=CC(C)(OO)C[C@@H]23)C1=O (some centres undefined)
MIC (Pichia kudriavzevii; Pichia kudriavzevii): 10 µg/mL (≈ 27.7 µM) | IC50 (Pichia kudriavzevii; Pichia kudriavzevii, read-out: IC50): 5.77 µg/mL (≈ 16 µM) | MIC (Staphylococcus aureus [5]; Staphylococcus aureus): 5 µg/mL (≈ 13.9 µM) | IC50 (Staphylococcus aureus [5]; [9]): 2.63 µg/mL (≈ 7.3 µM) | IC50 (Cryptococcus neoformans): 0.93 µg/mL (≈ 2.58 µM) | MIC (Cryptococcus neoformans): 2.5 µg/mL (≈ 6.94 µM) | MIC (Nakaseomyces glabratus; Nakaseomyces glabratus): 10 µg/mL (≈ 27.7 µM) | IC50 (Nakaseomyces glabratus; Nakaseomyces glabratus, read-out: IC50): 6.54 µg/mL (≈ 18.1 µM) | IC50 (Leishmania donovani): 0.7 µg/mL (≈ 1.94 µM) | IC90 (Leishmania donovani): 1.2 µg/mL (≈ 3.33 µM) | IC50 (Staphylococcus aureus [6]; Staphylococcus aureus): 1.3 µg/mL (≈ 3.61 µM) | MIC (Staphylococcus aureus [6]; [10]): 2.5 µg/mL (≈ 6.94 µM)

C=C1CC[C@@H]2[C@H](c3c(cc(CCCCC)cc3OS(=O)(=O)c3ccc(C)cc3)OC2(C)C)[C@@H]1OO
IC50 (Leishmania donovani): 3.1 µg/mL (≈ 6.19 µM) | IC90 (Leishmania donovani): 6.5 µg/mL (≈ 13 µM)

CCCCCc1cc(OC(C)=O)c2c(c1)OC(C)(C)C1=C2C(O)C(C)(O)CC1 (centres undefined)
IC50 (Plasmodium falciparum [3]): 4.5 µg/mL (≈ 11.6 µM) | IC50 (Plasmodium falciparum [4]): 3.2 µg/mL (≈ 8.24 µM)

C=C1C[C@H]2C3=C(OC(C)(C)[C@@H]2C[C@H]1O)C(=O)C(CCCCC)=CC3=O
IC50 (Pichia kudriavzevii): Not Active | MIC (Pichia kudriavzevii): inactive | MIC (Staphylococcus aureus [5]; Staphylococcus aureus): 10 µg/mL (≈ 29 µM) | IC50 (Staphylococcus aureus [5]; [9]): 5.53 µg/mL (≈ 16.1 µM) | IC50 (Cryptococcus neoformans): 1.84 µg/mL (≈ 5.34 µM) | MIC (Cryptococcus neoformans): 5 µg/mL (≈ 14.5 µM) | IC50 (Nakaseomyces glabratus): Not Active | MIC (Nakaseomyces glabratus): inactive | IC50 (Leishmania donovani): 0.6 µg/mL (≈ 1.74 µM) | IC90 (Leishmania donovani): 1.3 µg/mL (≈ 3.77 µM) | IC50 (Staphylococcus aureus [6]; Staphylococcus aureus): 2.03 µg/mL (≈ 5.89 µM) | MIC (Staphylococcus aureus [6]; [10]): 2.5 µg/mL (≈ 7.26 µM)

C=C1C[C@H]2c3c(cc(CCCCC)cc3OS(=O)(=O)c3ccc(C)cc3)OC(C)(C)[C@@H]2CC1OO (some centres undefined)
IC50 (Cannabinoid receptor 2 [1]): 2060 nM | Ki (Cannabinoid receptor 2 [1]): 1030 nM | IC50 (Cannabinoid receptor 1 [2]): 5700 nM | Ki (Cannabinoid receptor 1 [2]): 2850 nM

CCCCCC1=CC(=O)C2=C(OC(C)(C)c3ccc(C)cc32)C1=O
IC50 (LLC-PK1): 5.65 µg/mL (≈ 17.4 µM) | IC50 (SK-OV-3): Not Active | IC50 (Pichia kudriavzevii): Not Active | MIC (Pichia kudriavzevii): inactive | IC50 (Staphylococcus aureus [5]): Not Active | MIC (Staphylococcus aureus [5]): inactive | IC50 (Cryptococcus neoformans): 4.44 µg/mL (≈ 13.7 µM) | MIC (Cryptococcus neoformans): 20 µg/mL (≈ 61.6 µM) | IC50 (KB): Not Active | IC50 (Nakaseomyces glabratus): Not Active | MIC (Nakaseomyces glabratus): inactive | MIC (Staphylococcus aureus [6]): inactive | IC50 (Staphylococcus aureus [6]; Staphylococcus aureus): > 20 µg/mL | IC50 (BT-549): 6.05 µg/mL (≈ 18.6 µM) | IC50 (SK-MEL): 7.6 µg/mL (≈ 23.4 µM)

C=C1C[C@H]2C3=C(OC(C)(C)[C@@H]2CC1OO)C(=O)C(CCCCC)=CC3=O (stereo in doubt; 25)
MIC (Pichia kudriavzevii): inactive | MIC (Nakaseomyces glabratus): inactive

N=C(N)c1ccc(OCCCCCOc2ccc(C(=N)N)cc2)cc1 [PENTAMIDINE]
IC90 (Leishmania donovani): 2 µg/mL (≈ 5.87 µM)

CCCCCc1cc(OC(C)=O)c2c(c1)OC(C)(C)[C@@H]1CC=C(C)C[C@@H]21
IC50 (Cannabinoid receptor 2 [1]): 316 nM | Ki (Cannabinoid receptor 2 [1]): 158 nM | IC50 (Cannabinoid receptor 1 [2]): 88 nM | Ki (Cannabinoid receptor 1 [2]): 44 nM | IC50 (Cannabinoid receptor 1 [7]): 87 nM | Ki (Cannabinoid receptor 1 [7]): 43 nM | IC50 (Cannabinoid receptor 2 [8]): 518 nM | Ki (Cannabinoid receptor 2 [8]): 259 nM

C[C@@H]1[C@H](O)[C@@H](C)/C=C/C=C/C=C/C=C/C=C/C=C/C=C/[C@H](O[C@@H]2O[C@H](C)[C@@H](O)[C@H](N)[C@@H]2O)C[C@@H]2O[C@](O)(C[C@@H](O)C[C@@H](O)[C@H](O)CC[C@@H](O)C[C@@H](O)CC(=O)O[C@H]1C)C[C@H](O)[C@H]2C(=O)O [AMPHOTERICIN B]
IC50 (Cryptococcus neoformans): 1.36 µg/mL (≈ 1.47 µM) | MIC (Cryptococcus neoformans): 2.5 µg/mL (≈ 2.71 µM) | IC50 (Leishmania donovani): 0.16 µg/mL (≈ 0.173 µM) | IC90 (Leishmania donovani): 0.33 µg/mL (≈ 0.357 µM)
